Measurements published in ChEMBL document CHEMBL1152736, “Synthesis and biological testing of thioalkane- and thioarene-spaced bis-beta-D-glucopyranosides” (Bioorg Med Chem, 2009).
Activity calls are given as the source filed them. The rule behind the calls is not given here.

How the values were obtained:
Assay type in all cases: functional, cell-based
MOLT-3 [1] = assay: Reduction in viability of human MOLT3 cells at 75 uM after 24 hrs by MTS assay
How it was run: (§1)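 MTS colorimetric assay: 2 × 10⁴ cells in 100 µL RPMI-1640 with 5% FBS, 2 mM L-glutamine and penicillin–streptomycin, with compound or DMSO vehicle for 24 h. MTS reagent then added for 4 h and absorbance read at 490 nm. Mean and SD of three determinations. Comparison with vehicle by Student's t-test.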

U-937 [2] = assay: Induction of apoptosis in human U937 cells at 10 uM after 24 hrs by fluorescence microscopy
How it was run: (§2)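 Cells exposed 24 h to DMSO vehicle or test agent at 10–75 µM. Stained with acridine orange; apoptosis scored morphologically by fluorescence microscopy, over 600 cells analyzed. % apoptosis = apoptotic cells / total cells counted × 100. Mean and SD of three determinations. Comparison with vehicle by Student's t-test (MOLT3) or Tukey HSD (U937).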

MOLT-3 [3] = assay: Induction of apoptosis in human MOLT3 cells at 10 uM after 24 hrs by fluorescence microscopy; how it was run: as §2
U-937 [4] = assay: Stimulation of growth of human U937 cells at 25 to 50 uM after 24 hrs
U-937 [5] = assay: Reduction in viability of human U937 at 75 uM after 24 hrs by MTS assay; how it was run: as §1
MOLT-3 [6] = assay: Stimulation of growth of human MOLT3 cells at 25 to 50 uM after 24 hrs
U-937 [7] = assay: Induction of apoptosis in human U937 cells after 24 hrs by fluorescence microscopy; how it was run: as §2
MOLT-3 [8] = assay: Induction of apoptosis in human MOLT3 cells after 24 hrs by fluorescence microscopy; how it was run: as §2

Structure (SMILES): C=C(CO[C@@H]1O[C@H](COC(C)=O)[C@@H](OC(C)=O)[C@H](OC(C)=O)[C@H]1OC(C)=O)[S+]([O-])c1cccc([S+]([O-])C(=C)CO[C@@H]2O[C@H](COC(C)=O)[C@@H](OC(C)=O)[C@H](OC(C)=O)[C@H]2OC(C)=O)c1 (stereo partly drawn)
- Activity (MOLT-3 [1]): Active
- Activity (U-937 [2]): inactive
- Activity (MOLT-3 [3]): inactive
- Activity (U-937 [4]): Active
- Activity (U-937 [5]): Active
- Activity (MOLT-3 [6]): Active
- Activity (U-937 [7]): Dose-dependent effect
- Activity (MOLT-3 [8]): Dose-dependent effect
